According to PMC3215888 (Cancer Chemotherapy and Pharmacology, 2011):
Read-outs that look alike come from different tables or passages of the source.

Legend:
neuroblastoma cell lines = test: DIMSCAN in vitro testing, 96 h, neuroblastoma panel; format: cell-based
Method in brief: (§1)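 Neuroblastoma and Ewing sarcoma lines, STR-verified and maintained as in the originators' reports. Exposed for 96 h to test compound (DMSO stock diluted in medium) at 1 nM–10 μM. Viable cells quantified by fluorescein diacetate fluorescence with DIMSCAN digital image microscopy. Absolute IC50 = concentration giving 50% growth inhibition vs controls. Relative IC50 = concentration giving 50% of the maximum inhibitory effect.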

[1] = tested on: CHLA-10 Ewing sarcoma cell line; test: DIMSCAN in vitro testing, 96 h; format: cell-based; conditions: for IC50: 96 h
Method in brief: as §1

[2] = tested on: CHLA-25 Ewing sarcoma cell line; test: DIMSCAN in vitro testing, 96 h; format: cell-based; conditions: for IC50: 96 h
Method in brief: as §1

[3] = tested on: NB-1643 Neuroblastoma xenograft; format: in vivo, mice
Method in brief: (§2)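 Female CB17 scid mice bearing subcutaneous tumors, 10 per group. Dosed by oral gavage twice daily, 5 days weekly for 6 weeks, at 20.8, 10.4, 5.2 or 2.6 mg/kg, in 10% 2-hydroxypropyl-β-cyclodextrin/1% sodium bicarbonate. Event = quadrupled tumor volume; EFS by Kaplan–Meier, exact log-rank test. Per-mouse scores PD/SD/PR (≥50% regression)/CR (<0.10 cm3)/MCR; group median reported. PR, CR and MCR count as objective responses.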

[4] = tested on: solid tumor and ALL xenograft models; test: EFS activity across all xenograft models at the MTD; format: in vivo, mice; conditions: MTD 20.8 mg/kg
ALL xenograft models = test: Objective responses across the ALL xenograft panel; format: in vivo, mice
Method in brief: (§3)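 Female NOD/scid mice inoculated intravenously with leukemia cells, 8 per group. Test compound suspended in 10% 2-hydroxypropyl-β-cyclodextrin/1% sodium bicarbonate in water. Given by oral gavage twice daily, 5 days weekly for 3 weeks, at 20.8, 10.4, 5.2 or 2.6 mg/kg. Blood %hCD45 of leukocytes tracked; event = hCD45 reaching 25%. EFS by Kaplan–Meier, exact log-rank vs controls. Median group response from individual scores.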

[5] = tested on: ALL-2 ALL B-precursor xenograft; test: ALL xenograft; format: in vivo, mice
Method in brief: as §3

[6] = tested on: NB-EBc1 neuroblastoma cell line; test: DIMSCAN in vitro testing, 96 h; format: cell-based; conditions: for IC50: Neuroblastoma cell, 96 h
Method in brief: as §1

[7] = tested on: CHLA-90 neuroblastoma cell line; test: DIMSCAN in vitro testing, 96 h; format: cell-based; conditions: for IC50: Neuroblastoma cell, 96 h
Method in brief: as §1

[8] = tested on: TC-71 Ewing sarcoma cell line; test: DIMSCAN in vitro testing, 96 h; format: cell-based; conditions: for IC50: TC-71, 96 h
Method in brief: as §1

[9] = tested on: SMS-KCNR neuroblastoma cell line; test: DIMSCAN in vitro testing, 96 h; format: cell-based; conditions: for IC50: 96 h
Method in brief: as §1

[10] = tested on: SMS-KANR neuroblastoma cell line; test: DIMSCAN in vitro testing, 96 h; format: cell-based; conditions: for IC50: Neuroblastoma cell, 96 h
[11] = tested on: solid tumor xenograft models; test: Objective responses across the solid tumor xenograft panel; format: in vivo, mice; conditions: MTD 20.8 mg/kg
Method in brief: as §2

[12] = tested on: NB-EBc1 Neuroblastoma xenograft; format: in vivo, mice
Method in brief: as §2

[13] = tested on: SMS-LHN neuroblastoma cell line; test: DIMSCAN in vitro testing, 96 h; format: cell-based; conditions: for IC50: Neuroblastoma cell, 96 h
Method in brief: as §1

Ewing sarcoma cell lines = test: DIMSCAN in vitro testing, 96 h, Ewing panel; format: cell-based
Method in brief: as §1

## COc1cc(Nc2ncc3c(n2)-c2ccc(Cl)cc2C(c2c(F)cccc2OC)=NC3)ccc1C(=O)O [MLN8237]
Neuroblastoma cell lines; Neuroblastoma cell, read-out: relative IC50 values, neuroblastoma panel
  IC50: 23 nM
Neuroblastoma cell lines; median of neuroblastoma panel
  median Ymin, neuroblastoma cell lines: 10.4%
[1]; read-out: Absolute IC50
  IC50: 60 nM
[1]; read-out: Relative IC50
  IC50: 56 nM
[1]; CHLA-10, minimum T/C
  Ymin: 4.7%
[2]; read-out: Absolute IC50
  IC50: 168 nM
[2]; read-out: Relative IC50
  IC50: 58 nM
[2]; CHLA-25, minimum T/C
  Ymin: 30.1%
[3]; 2.6 mg/kg
  EFS T/C: 1.2
  EFS activity: Low
  Estimate of median time to event: 20.3 days
  Median group response: PD1 (if the TGD value ≤1.5, that mouse was considered PD1)
  Response activity: Low
  Tumor volume T/C: 1.01
  Median RTV/hCD45 at end of study: >4
[3]; 5.2 mg/kg
  EFS T/C: >2.4
  EFS activity: High
  Response activity: High
  Tumor volume T/C: 0.38
  Median RTV/hCD45 at end of study: 0.4
[3]; 10.4 mg/kg
  EFS T/C: >2.4
  EFS activity: High
  Median group response: MCR
  Response activity: High
  Tumor volume T/C: 0.30
  Median RTV/hCD45 at end of study: 0.0
[3]; 20.8 mg/kg
  EFS T/C: >2.4
  EFS activity: High
  Median group response: MCR
  Response activity: High
  Tumor volume T/C: 0.14
  Median RTV/hCD45 at end of study: 0.0
[4]
  evaluable lines meeting the criteria for high activity (EFS T/C): Eight out of 11
ALL xenograft models; 0.25MTD, three models
  ALL xenografts classified as objective responses: two out of three
ALL xenograft models; 0.5MTD, three models
  response in ALL models: CR in each of three ALL models
ALL xenograft models; MTD 20.8 mg/kg
  ALL xenografts with objective responses, of 3 tested: 3
[5]; 2.6 mg/kg
  EFS T/C: 2.3
  EFS activity: Int
  Estimate of median time to event: 25.2 days
  Median group response: PD2 (if the TGD value >1.5, the mouse was considered PD2)
  Response activity: Int
  Median RTV/hCD45 at end of study: >25%
[5]; 5.2 mg/kg
  EFS T/C: >3.8
  EFS activity: Int
  Response activity: High
  Median RTV/hCD45 at end of study: >25%
[5]; 10.4 mg/kg
  EFS T/C: >3.8
  EFS activity: Int
  Response activity: High
  Median RTV/hCD45 at end of study: 3.1%
[5]; 20.8 mg/kg
  EFS T/C: >3.8
  EFS activity: High
  Median group response: MCR
  Response activity: High
  Median RTV/hCD45 at end of study: 0.3%
[6]; NB-EBc1, minimum T/C
  Ymin: 3.6%
[6]; read-out: Absolute IC50
  IC50: 50 nM
[6]; read-out: Relative IC50
  IC50: 49 nM
[7]; CHLA-90, minimum T/C
  Ymin: 16.3%
[7]; read-out: Absolute IC50
  IC50: 61 nM
[7]; read-out: Relative IC50
  IC50: 48 nM
[8]; read-out: Absolute IC50
  IC50: 102 nM
[8]; read-out: Relative IC50
  IC50: 100 nM
[8]; TC-71, minimum T/C
  Ymin: 10.0%
[9]; read-out: Absolute IC50
  IC50: 10 nM
[9]; read-out: Relative IC50
  IC50: 9 nM
[9]; minimum T/C
  Ymin: 6.6%
[10]; read-out: Absolute IC50
  IC50: 26 nM
[10]; read-out: Relative IC50
  IC50: 23 nM
[10]; SMS-KANR, minimum T/C
  Ymin: 11.4%
[11]
  objective responses out of 9 models in the solid tumor panel: 5
[12]; 2.6 mg/kg
  EFS T/C: 1.7
  EFS activity: Low
  Estimate of median time to event: 9.6 days
  Median group response: PD2 (if the TGD value >1.5, the mouse was considered PD2)
  Response activity: Int
  Tumor volume T/C: 0.57
  Median RTV/hCD45 at end of study: >4
[12]; 5.2 mg/kg
  EFS T/C: 2.0
  EFS activity: Low
  Estimate of median time to event: 11.3 days
  Median group response: PD2 (if the TGD value >1.5, the mouse was considered PD2)
  Response activity: Int
  Tumor volume T/C: 0.44
  Median RTV/hCD45 at end of study: >4
[12]; 10.4 mg/kg
  EFS T/C: 3.1
  EFS activity: Int
  Estimate of median time to event: 17.9 days
  Median group response: PD2 (if the TGD value >1.5, the mouse was considered PD2)
  Response activity: Int
  Tumor volume T/C: 0.22
  Median RTV/hCD45 at end of study: >4
[12]; 20.8 mg/kg
  EFS T/C: >7.2
  EFS activity: High
  Median group response: MCR
  Response activity: High
  Tumor volume T/C: 0.15
  Median RTV/hCD45 at end of study: 0.3
[13]; read-out: Absolute IC50
  IC50: 32 nM
[13]; read-out: Relative IC50
  IC50: 20 nM
[13]; SMS-LHN, minimum T/C
  Ymin: 25.1%
Ewing sarcoma cell lines; median of Ewing panel
  median Ymin, Ewing cell lines: 11.4%
Ewing sarcoma cell lines; read-out: relative IC50 values, Ewing sarcoma cell lines
  IC50: 58 nM
